Data reported in ChEMBL document CHEMBL1142233, “Treatment of diabetes and atherosclerosis by inhibiting fatty-acid-binding protein aP2” (2007).
Active and inactive are the calls of the source. The rule behind the calls is not given here.

Legend:
Mus musculus [1] = assay: Effect on triglyceride level in 5-week old apoE-/- C57BL/6J mouse fed on western diet and administered with 15 mg/kg/day, po drug at 12 week in 12-18 week late intervention study; assay type: functional
In short: (§1)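 Male Apoe−/− mice on western diet (21% fat, 0.21% cholesterol) from 4–5 weeks of age. Oral gavage for 6 weeks from age 5 or 12 weeks; vehicle 10% 1-methyl-2-pyrrolidone, 5% cremophor EL with ethanol in water. Blood taken after 6 h fast before and after treatment. Glucose by meter; insulin by ELISA; lipids and glycerol colorimetric.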

Mus musculus [2] = assay: Decrease in insulin level in ob/ob mouse plasma at 40 mg/kg/day, po after 6 weeks relative to control; assay type: functional, organism-based
In short: (§2)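 Male ob/ob mice given oral gavage daily for 6 weeks from 8 weeks old, n = 6 per group. Blood taken after 6 h fast before and after treatment; fed glucose taken at week 2. Glucose by meter on 3 μl whole blood, insulin by ultrasensitive ELISA, cholesterol, FFA and glycerol by colorimetric microplate assays.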

Mus musculus [3] = assay: Decrease in IL1-beta expression in ob/ob mouse adipose tissue at 40 mg/kg/day, po; assay type: functional, organism-based
[4] = Reduction of IL6 expression mouse aP2+/+ macrophage cells relative to control; assay type: functional, cell-based
In short: (§3)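 Mouse aP2⁺/⁺ and aP2-reconstituted aP2⁻/⁻ macrophage lines were grown in RPMI with FBS or 5% LPDS, with inhibitor in DMSO or vehicle. Mcp-1, Il1β, Il6 and Tnf mRNA were measured by SYBR Green qRT-PCR (annealing at 58 °C, 50 cycles), normalized to 18s rRNA and then to untreated cells. Mean ± s.e.m.; at least triplicate.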

Mus musculus [5] = assay: Effect on cholesterol level in 5-week old apoE -/- C57BL/6J mouse fed on western diet and 15 mg/kg/day, po drug simultaneously in 5-11 week early intervention study; assay type: functional; in short: as §1
Mus musculus [6] = species: Mus musculus; assay: Decrease in glucose level in wild type mouse fed on high fat diet after 4 weeks by glucose tolerance test relative to control; assay type: functional, organism-based
In short: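 Wild-type C57BL/6J mice on 60% fat diet from 4 weeks of age, gavaged with 40 mg kg⁻¹ d⁻¹ or vehicle for 4 weeks starting at 20 weeks of age. Glucose tolerance tested with 1.5 g kg⁻¹ intraperitoneal glucose after an overnight fast.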

THP-1 [7] = assay: Decrease in MCP1 production in human THP1 cells expressing aP2 after 24 hrs; assay type: functional, cell-based
In short: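 THP-1 monocytes differentiated with 100 nM PMA for 24 h. Incubated 24 h in RPMI with 5% lipoprotein-deficient serum with inhibitor 0–25 μM in DMSO. Supernatant MCP-1 measured by ELISA and normalized to cellular protein. At least triplicate.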

Mus musculus [8] = assay: Effect on adiponectin level in 5-week old apoE-/- C57BL/6J mouse fed on western diet and administered with 15 mg/kg/day, po drug at 12 week in 12-18 week late intervention study; assay type: functional; in short: as §1
Mus musculus [9] = assay: Increase in insulin-stimulated AKT serine 473 phosphorylation in ob/ob mouse adipose tissue at 40 mg/kg/day, po relative to control; assay type: functional, organism-based
In short: (§4)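 Male ob/ob mice were dosed by oral gavage at 40 mg kg⁻¹ d⁻¹ or with vehicle. After 6 h food withdrawal and tribromoethanol anaesthesia, insulin (2 IU kg⁻¹) or PBS went into the portal vein. Adipose tissue was taken 3 min later, lysed and immunoblotted for IRβ pTyr1162/1163, AKT pSer473 and total proteins. Signals were quantified by densitometry.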

[10] = Decrease in MCP1 production in mouse aP2-/-R macrophage cells (re-expression of aP2) after 24 hrs; assay type: functional, cell-based
In short: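 Immortalized mouse macrophage lines (aP2−/−R re-expressing aP2) kept 24 h in RPMI plus 5% LPDS with inhibitor 0–25 μM in DMSO. MCP-1 in supernatant measured by ELISA and expressed relative to inhibitor-free cells of each line. At least triplicate.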

Mus musculus [11] = species: Mus musculus; assay: Decrease in fatty acid uptake in wild type mouse aP2+/+ mal1+/+ preadipocytes after 24 hrs; assay type: functional
In short: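 Immortalized mouse pre-adipocytes differentiated with dexamethasone, IBMX, rosiglitazone and insulin, then insulin alone. Cells incubated 24 h in DMEM with 2% FBS plus inhibitor, then moved to DMEM with 2% BSA and given ³H-stearate at 37 °C for 30 min. Lysate counted by scintillation; values normalized to protein and expressed as % of untreated.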

Mus musculus [12] = assay: Decrease in Acaca expression in liver of ob/ob mouse at 40 mg/kg/day, po; assay type: functional, organism-based
In short: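 Liver from male ob/ob mice gavaged daily for 6 weeks from 8 weeks of age, n = 6 per group. mRNA measured by SYBR Green real-time PCR: 95 °C 4 min, then 50 cycles of 95 °C 15 s, 58 °C 30 s, 72 °C 30 s. Normalized to 18s rRNA.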

THP-1 [13] = assay: Increase in ABCA1 protein level in human THP1 cells at 25 uM relative to control; assay type: functional, cell-based
Mus musculus [14] = assay: Effect on free fatty acid level in 5-week old apoE-/- C57BL/6J mouse fed on western diet and administered with 15 mg/kg/day, po drug at 12 week in 12-18 week late intervention study; assay type: functional; in short: as §1
[15] = Reduction of IL1-beta expressed in mouse aP2-/-R macrophage cells (re-expression of aP2) relative to control; assay type: functional, cell-based; in short: as §3
Mus musculus [16] = assay: Effect on free fatty acid level in 5-week old apoE-/- C57BL/6J mouse fed on western diet and 15 mg/kg/day, po drug simultaneously in 5-11 week early intervention study; assay type: functional; in short: as §1
Mus musculus [17] = assay: Decrease in blood glucose level in fasted ob/ob mouse at 40 mg/kg/day, po after 6 weeks; assay type: functional, organism-based; in short: as §2
Mus musculus [18] = assay: Increase in insulin-stimulated IRbeta tyrosine 1162/1163 phosphorylation in ob/ob mouse adipose tissue at 40 mg/kg/day, po relative to control; assay type: functional, organism-based; in short: as §4
Mus musculus [19] = assay: Attenuation of JNK1 activity in ob/ob mouse adipose tissue at 40 mg/kg/day, po; assay type: functional
In short: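 Adipose lysate from male ob/ob mice (oral gavage 6 weeks from 8 weeks of age) immunoprecipitated with JNK1 antibody and protein A beads. Beads incubated with 10 μCi ³²P γATP, 10 μM ATP and 5 μg c-jun fusion protein at 30 °C for 20 min, then Laemmli stop.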

THP-1 [20] = assay: Increase in ABCA1 mRNA level in human THP1 cells at 25 uM relative to control; assay type: functional, cell-based
Mus musculus [21] = assay: Attenuation of fatty infiltration of liver in ob/ob mouse at 40 mg/kg/day, po; assay type: functional, organism-based
In short: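 Male ob/ob mice given daily oral gavage for 6 weeks starting at 8 weeks of age. Liver sections stained with haematoxylin and eosin; n = 6 per group.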

Mus musculus [22] = assay: Increase in insulin-stimulated AKT serine 473 phosphorylation in ob/ob mouse liver at 40 mg/kg/day, po relative to control; assay type: functional, organism-based
In short: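 Male ob/ob mice got 40 mg kg⁻¹ d⁻¹ by oral gavage or vehicle. After a 6 h fast under tribromoethanol anaesthesia, portal-vein insulin (2 IU kg⁻¹) or PBS was given. Liver was removed 3 min later, lysed and western-blotted for IRβ pTyr1162/1163 and AKT pSer473 against total IRβ and AKT, then quantified.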

## CCc1c(-c2ccccc2)c(-c2ccccc2)nn1-c1ccccc1-c1cccc(OCC(=O)O)c1
Mus musculus [1]
  Activity: 410.7 mg/dL
Mus musculus [2]
  Activity: Active
Mus musculus [3]
  Activity: Active
[4]
  Activity: Active
Mus musculus [5]
  Activity: 1465.3 mg/dL
Mus musculus [6]
  Activity: Active
THP-1 [7]
  Activity: Dose-dependent effect
Mus musculus [8]
  Activity: 5.78 µg/mL
Mus musculus [9]
  Activity: Active
[10]
  Activity: Active
Mus musculus [11]
  Activity: Dose-dependent effect
Mus musculus [12]
  Activity: Active
THP-1 [13]
  Activity: Active
Mus musculus [14]
  Activity: 2.55 mM
[15]
  Activity: Active
Mus musculus [16]
  Activity: 2 mM
Mus musculus [17]
  Activity: Active
Mus musculus [18]
  Activity: Active
Mus musculus [19]
  Activity: 40%
THP-1 [20]
  Activity: Active
Mus musculus [21]
  Activity: Active
Mus musculus [22]
  Activity: Active
